KDM4C inh: KDM4C (human) demethylase inhibition; GST-KDM4C 2-372, H3K9me3 peptide, LANCE TR-FRET; inhibition, % at 12.5 µM; hit rate 0.15% among 96,000; AID 720574;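 active means mean replicate inhibition above about 25%, with at least 55% of replicates also reaching it, limit read from the data, passing the limit was not always enough; inconclusive means only one of those two conditions met; inactive means neither condition met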
Target sequence (Q9H3R0 2-372 limits assumed): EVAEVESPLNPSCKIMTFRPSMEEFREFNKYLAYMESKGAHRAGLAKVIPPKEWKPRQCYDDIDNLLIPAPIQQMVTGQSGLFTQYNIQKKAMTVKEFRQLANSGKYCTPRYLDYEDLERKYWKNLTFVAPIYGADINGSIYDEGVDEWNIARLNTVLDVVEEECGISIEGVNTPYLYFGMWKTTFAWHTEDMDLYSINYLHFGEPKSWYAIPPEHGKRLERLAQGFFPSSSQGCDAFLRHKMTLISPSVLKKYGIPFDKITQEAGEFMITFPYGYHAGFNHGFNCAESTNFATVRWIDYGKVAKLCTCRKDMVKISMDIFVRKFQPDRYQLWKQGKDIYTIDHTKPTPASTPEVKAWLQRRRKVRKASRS
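Test system – GST-tagged GASC-1 (JMJD2C) catalytic fragment, aa 2-372 · Medium – HEPES buffer, pH 7.5, plus ascorbate · Reagent – H3K9me3 peptide with Fe(II)/2OG · Compound – one test concentration per compound · Timing – 30 min reaction, 60 min detection, RT · Technique – TR-FRET with Eu antibody and ULight streptavidin, EDTA stop · Read-out basis – inhibition from TR-FRET ratio decrease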
IDH1 mut inh: IDH1 R132H (human) inhibition. O75874. hit rate 0.18% among 70,000. IDH1 R132H reductase, diaphorase/resazurin fluorescence, 60 min. AID 624101. inhibition, % at 10 µM; in the data active means inhibition above about 34%; inconclusive means no clear call, values can overlap the other calls; inactive means below about 11%;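 further: 0% = DMSO and 100% = no enzyme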
Target sequence (O75874 whole entry R132H): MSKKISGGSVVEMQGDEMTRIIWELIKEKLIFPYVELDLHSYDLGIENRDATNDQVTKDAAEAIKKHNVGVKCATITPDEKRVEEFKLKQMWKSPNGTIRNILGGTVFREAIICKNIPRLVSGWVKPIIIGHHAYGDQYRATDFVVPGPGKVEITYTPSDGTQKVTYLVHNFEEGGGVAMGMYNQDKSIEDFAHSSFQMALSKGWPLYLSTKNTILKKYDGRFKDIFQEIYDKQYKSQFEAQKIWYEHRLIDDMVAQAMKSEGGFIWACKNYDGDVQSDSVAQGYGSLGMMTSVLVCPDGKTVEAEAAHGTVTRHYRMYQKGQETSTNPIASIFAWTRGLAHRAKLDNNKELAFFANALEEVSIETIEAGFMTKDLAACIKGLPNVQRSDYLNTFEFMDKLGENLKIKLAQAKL
Pf Dd2 growth: P. falciparum Dd2 growth inhibition; hit rate 2.3% among 94,000; activity change, % at 10 µM; SYBR Green, 72 h; active compounds read low; in the data active means activity change below about -80%; inconclusive means no clear call, values can overlap the other calls
T cruzi growth-1: inhibitors of T. cruzi proliferation | T. cruzi beta-gal in NIH3T3, GalScreen luminescence, 90 h | inhibition, % at 8.34 µM | hit rate 5.9% among 77,000;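 active means mean inhibition above about 93%, with at least 55% of replicates each passing it, limit read from the data, passing the limit was not always enough; inconclusive means only one of those two conditions holds; inactive means neither condition holds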
T cruzi growth-2: blocks T. cruzi growth in NIH3T3 host cells. hit rate 72% among 5,600. T. cruzi beta-gal in NIH3T3, GalScreen luminescence, 90 h. inhibition, % at 8.35 µM. shares compounds with T cruzi growth-1;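 active means mean replicate inhibition above about 95% and at least 55% of replicates individually reaching it, limit read from the data; inconclusive means only one of the two criteria is met; inactive means neither criterion is met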
T cruzi growth-3: blocks T. cruzi growth in NIH3T3 host cells; shares compounds with T cruzi growth-1; T. cruzi beta-gal in NIH3T3, GalScreen luminescence, 90 h; inhibition, % at 2.09 µM; hit rate 21% among 5,600;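 active means mean inhibition above about 95%, with at least 55% of replicates also reaching it, limit read from the data; inconclusive means meets just one of the two conditions; inactive means meets neither condition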;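 further: plate controls were neutral control median for no effect and positive control median for full effect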
3T3 cytotox: cytotoxicity in mouse NIH/3T3 fibroblasts; shares compounds with T cruzi growth-1; cytotoxicity (signal decrease), % at 8.35 µM; hit rate 14% among 5,600; AID 651742; NIH/3T3 viability, CellTiter-Glo ATP luminescence, 90 h;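 active means mean signal decrease across replicates above about 35% based on untreated-well scatter, with enough replicates individually passing, limit read from the data; inconclusive means no rule stated though some were filed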;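 further: 0% = median of neutral control wells and 100% = median of positive control wells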
3T3 cytotox 2: kills mouse NIH/3T3 fibroblasts. hit rate 56% among 5,600. NIH/3T3 viability, CellTiter-Glo ATP luminescence, 90 h. inhibition, % at 24.9 µM. shares compounds with T cruzi growth-1. AID 651744;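 active means mean loss of cell viability signal at or above a set limit, and enough replicates individually reaching it; inconclusive means meets only the mean limit or only the replicate share; inactive means meets neither condition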;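 further: 0% = median of neutral control wells and 100% = median of positive control wells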
Active calls of the source: *; ? = inconclusive; nt = no result given. Shown are actives, neighbours in structure and some others; about 5.8% of the full set was active somewhere.

SMILES	KDM4C inh	IDH1 mut inh	Pf Dd2 growth	T cruzi growth-1	T cruzi growth-2	T cruzi growth-3	3T3 cytotox	3T3 cytotox 2
COc1cccc(S(=O)(=O)N2CCCCN3[C@H](C2)[C@@H](c2ccc(C#CC(C)C)cc2)[C@@H]3CO)c1	0.0	nt	-15.7	81.5	nt	nt	nt	nt
C[C@H](CO)N1C[C@H](C)[C@H](CN(C)C(=O)C2CC2)Oc2cc(C#CCN(C)C)ccc2S1(=O)=O	1.5	-0.9	4.1	94.7*	109.2*	92.4	-8.8	20.4
N#C[C@H]1[C@H](c2ccc(C3=CCCCC3)cc2)[C@@H](CO)N1C(=O)NC1CCCCC1	1.5	nt	-20.2	103.8*	103.6*	80.1	-2.1	77.1*
C[C@@H]1CCCCO[C@@H](CN(C)S(=O)(=O)c2ccc(Cl)cc2)[C@@H](C)CN([C@@H](C)CO)C(=O)c2cc(NC(=O)Nc3ccc4c(c3)OCO4)ccc2O1	0.3	nt	-88.4*	96.6*	104.6*	79.4	15.5	27.4
CC(C)CC#Cc1ccc2c(c1)O[C@@H](CN(C)S(=O)(=O)c1cccc(F)c1)[C@@H](C)CN([C@H](C)CO)S2(=O)=O	-0.5	0.4	-3.8	120.0*	90.1	99.7*	17.6	57.1*
Cc1cc(C(=O)Nc2cccc3c2O[C@@H](CN(C)Cc2ccc(C(F)(F)F)cc2)[C@@H](C)CN([C@@H](C)CO)C3=O)n(C)n1	-0.1	nt	-22.0	96.4*	78.8	-6.8	18.1	?
C[C@@H]1CN([C@H](C)CO)C(=O)c2cc(C#Cc3ccccc3)cnc2O[C@H]1CN(C)C(=O)c1ccccn1	-0.7	0.5	-23.9	110.9*	101.2*	61.8	10.5	29.9*
COCC(=O)N1CCCCN2[C@@H](CO)[C@@H](c3ccc(-c4ccc(OC)cc4)cc3)[C@@H]2C1	-0.1	nt	16.6	103.1*	82.6	76.6	-6.3	-3.8
C[C@@H]1CCCCO[C@@H](CN(C)Cc2ccccc2)[C@@H](C)CN([C@H](C)CO)C(=O)c2cc(NC(=O)Nc3ccc4c(c3)OCO4)ccc2O1	-1.0	0.4	36.5	43.4	nt	nt	nt	nt
CC(C)CC#Cc1cnc2c(c1)C(=O)N([C@H](C)CO)C[C@@H](C)[C@@H](CN(C)Cc1ccccc1F)O2	-2.9	-0.9	-9.7	57.9	nt	nt	nt	nt
C[C@@H]1CN([C@H](C)CO)C(=O)c2c(c3ccccc3n2C)-c2ccccc2CO[C@H]1CN(C)S(=O)(=O)c1ccc(F)cc1	-3.0	0.3	-39.7	63.3	nt	nt	nt	nt
c1coc(-c2nn3c(C4COc5ccccc5O4)nnc3s2)c1 (centres undefined)	nt	0.2	nt	nt	nt	nt	nt	nt
CCCC#Cc1ccc([C@@H]2[C@H]3CN(S(=O)(=O)Cc4ccccc4)CCCCN3[C@H]2CO)cc1	-1.6	nt	-14.5	80.6	nt	nt	nt	nt
COc1ccc(-n2c(SCC(N)=O)nnc2-c2cccs2)cc1	nt	0.3	nt	nt	nt	nt	nt	nt
COCC(=O)N1CC[C@@H]2[C@H]1c1cc(-c3ccccc3)ccc1N(C)[C@H]2CO	0.5	nt	-6.0	105.4*	102.4*	85.0	-9.1	1.7
COC(=O)CCCCCCC(=O)N/N=C/C[C@H](C)CCC=C(C)C	nt	0.6	nt	nt	nt	nt	nt	nt
C[C@H]1CN([C@@H](C)CO)C(=O)c2cc(C#Cc3ccccc3F)cnc2O[C@@H]1CN(C)C(=O)C1CCC1	-0.3	0.2	-52.6	97.2*	103.7*	44.1	30.4	45.3*
C[C@@H]1CN([C@H](C)CO)C(=O)c2cc(NS(C)(=O)=O)ccc2O[C@@H](C)CCCCO[C@H]1CN(C)Cc1ccc(C(F)(F)F)cc1	0.6	nt	-33.6	115.7*	107.5*	107.9*	0.9	98.0*
Cc1ccccc1S(=O)(=O)N1CCCCN2[C@H](CO)[C@@H](c3ccc(-c4ccccc4)cc3)[C@@H]2C1	nt	nt	2.5	101.6*	97.7*	80.4	35.6*	44.9*
O=C(C[C@@H]1CC[C@@H]2[C@H](COC[C@@H](O)CN2S(=O)(=O)c2cccc(Cl)c2)O1)Nc1ccc(-c2ccccc2)cc1	-1.0	nt	-10.3	107.6*	97.5*	?	33.8	69.6*
COc1ccc2c3c([nH]c2c1)[C@@H](CO)N(S(C)(=O)=O)CC31CCN(C(=O)Nc2ccccc2)CC1	-0.6	nt	-51.2	nt	nt	nt	nt	nt
COc1ccccc1C#Cc1ccc([C@@H]2[C@@H](C#N)N(C(=O)C3CCC3)[C@H]2CO)cc1	-3.1	nt	-73.2	97.3*	104.0*	110.7*	-24.2	5.8
C[C@@H]1CN([C@@H](C)CO)C(=O)Cc2cc(NC(=O)c3ccncc3)ccc2O[C@@H]1CN(C)Cc1ccc(Oc2ccccc2)cc1	-0.1	nt	-10.7	100.4	nt	nt	nt	nt
COc1cccc(NC(=O)N(C)C[C@@H]2Oc3cc(C#Cc4ccncc4)ccc3S(=O)(=O)N([C@H](C)CO)C[C@@H]2C)c1	-2.2	-10.4	?	68.3	nt	nt	nt	nt
Cc1cc(C)c(C#N)c(SCC(O)CSc2ccc(Cl)cc2)n1 (centres undefined)	nt	0.2	nt	nt	nt	nt	nt	nt
SMILES	KDM4C inh	IDH1 mut inh	Pf Dd2 growth	T cruzi growth-1	T cruzi growth-2	T cruzi growth-3	3T3 cytotox	3T3 cytotox 2
COc1ccc(S(=O)(=O)N(C)C[C@@H]2Oc3c(NC(=O)Nc4cccc5ccccc45)cccc3C(=O)N([C@H](C)CO)C[C@@H]2C)cc1	10.6	-0.5	-92.0*	125.8*	?	64.9	33.4	30.2*
C[C@@H]1CN([C@@H](C)CO)S(=O)(=O)c2ccc(C#CC3CC3)cc2O[C@@H]1CN(C)C(=O)Nc1cc(F)ccc1F	-3.0	nt	-13.7	103.4*	113.8*	79.1	29.1	28.3*
CN1CCN(NC(=O)CN2C(=O)S/C(=C/c3ccc(Cl)cc3)C2=O)CC1	nt	-0.1	nt	nt	nt	nt	nt	nt
Clc1nc(NC2CCN(Cc3ccccc3)CC2)c2cc(Br)ccc2n1	nt	0.1	nt	nt	nt	nt	nt	nt
CCOC(=O)c1cc(NC(=O)CN2C(=O)COc3ccc(Cl)cc32)ccc1Cl	nt	-0.2	nt	nt	nt	nt	nt	nt
CCc1cnc(N2[C@H](C#N)[C@H](c3ccc(C#CCC4CCCC4)cc3)[C@H]2CO)s1	-3.9	nt	-29.4	94.5	nt	nt	nt	nt
C[C@H](CO)N1C[C@H](C)[C@H](CN(C)Cc2ccncc2)Oc2cc(C3=CCCC3)ccc2S1(=O)=O	6.8	nt	-29.0	107.9*	96.9*	88.4	20.6	43.5*
C[C@H](CO)N1C[C@H](C)[C@H](CN(C)C(=O)Nc2ccccc2)Oc2c(NC(=O)CCCCCC(=O)Nc3ccccc3N)cccc2C1=O	-0.7	0.0	-57.7	nt	nt	nt	nt	nt
COc1ccc(-n2c(CCn3c4ccccc4c4ccccc43)n[nH]c2=S)cc1	nt	-0.7	nt	nt	nt	nt	nt	nt
C[C@H](CO)N1C[C@H](C)[C@H](CN(C)CC2CC2)Oc2c(NC(=O)CCCCCC(=O)Nc3ccccc3N)cccc2C1=O	0.2	-0.4	-43.6	nt	nt	nt	nt	nt
Cn1nnnc1SCC(=O)Nc1cccc(Cl)c1	nt	0.2	nt	nt	nt	nt	nt	nt

Screening data: PubChem, Broad Institute
